Activity calls are given as the source filed them. The calls are words filed in the database; no cut-off is given here.

Assay [1] is described as follows: Activation of cellular function of human neutrophils assessed as induction of chemotactic activity at 0.01 uM. It counts as functional, cell-based. The note with it: Neutrophil. The gist of the method:
(§1)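 48-well microchemotaxis chamber with peptide in the lower compartment, diluted from 10^-2 M DMSO stock into KRPG with 1 mg/mL BSA; tested 10^-12 to 10^-5 M. Filter migration was scored by the leading-front method. Chemotactic index = (migration to attractant − migration to buffer)/migration to buffer. Five experiments, duplicate.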

Assay [2] concerns Neutrophil. The assay is described as follows: Ratio of compound to fMLP-OMe potency for induction of chemotactic activity in human neutrophils. It counts as functional.
Assay [3] in a line: Activation of cellular function of human neutrophils assessed as chemotactic index at 0.01 uM. It counts as functional, cell-based. The note with it: Neutrophil. The gist of the method:
as §1

Assay [4] in a line: Activation of cellular function of cytochalasin B-pretreated human neutrophils assessed as induction of superoxide anion production at 10 uM by microplate-based assay. Conditions: Neutrophil. It counts as functional, cell-based. The gist of the method:
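Microplate ferricytochrome c reduction, superoxide dismutase-inhibitable, in KRPG. Wells held 4 × 10^5 neutrophils and 100 nmol cytochrome c. Cells were pre-incubated with cytochalasin B for 5 min. Peptide (10^-10 to 10^-4 M) was added at zero time at 37 °C. A550 minus A468 was converted to nmol O2− using ε 18.5 mM^-1 cm^-1. Five experiments, duplicate.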

Assay [5] is described as follows: Activation of cellular function of cytochalasin B-pretreated human neutrophils assessed as induction of lysozyme release at 1 uM after 15 mins by microplate-based assay. The note with it: Neutrophil. It counts as functional, cell-based. The gist of the method:
(§2)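 Neutrophils from heparinized peripheral blood of fasting healthy donors (dextran sedimentation, Ficoll-Paque, hypotonic NH4Cl lysis), resuspended in KRPG pH 7.4 with 1 mM MgCl2 and CaCl2. Pre-incubated with cytochalasin B for 15 min at 37 °C, then given peptide (final 10^-10 to 10^-4 M) for 15 min at 37 °C. After centrifugation, lysozyme was read by Micrococcus lysodeikticus lysis rate at 465 nm, as net % of Triton X-100 total. Five experiments, duplicate.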

Assay [6] can be described thus: Activation of cellular function of cytochalasin B-pretreated human neutrophils assessed as maximal induction of lysozyme release at 10 uM after 15 mins by microplate-based assay. It counts as functional, cell-based. The note with it: Neutrophil. An outline of the steps: as §2
Assay [7] can be described thus: Activation of cellular function of human neutrophils assessed as chemotactic index at 0.000001 to 10 uM. It counts as functional, cell-based. The note with it: Neutrophil. The gist of the method: as §1

Take `COC(=O)C[C@H](NCCCC[C@H](NC(=O)[C@H](Cc1ccccc1)NC(=O)[C@H](CC(C)C)NC(=O)[C@H](CCSC)NC=O)C(=O)OC)C(=O)N[C@@H](Cc1ccccc1)C(=O)N[C@@H](CC(C)C)C(=O)N[C@H](C=O)CCSC`: the outcome in assay [1], in assay [4] and in assay [6] was Active. Besides, the Ratio was determined as 10 in assay [2], 0.9 in assay [3] and 0.95 in assay [7]. The Efficacy in assay [5] stood at 20%.
In the case of `COC(=O)[C@H](CCCCN[C@@H](Cc1ccccc1)C(=O)N[C@@H](CC(C)C)C(=O)N[C@H](C=O)CCSC)NC(=O)[C@H](Cc1ccccc1)NC(=O)[C@H](CC(C)C)NC(=O)[C@H](CCSC)NC=O`, the result in assay [1], in assay [4] and in assay [6] was Active. Further, in assay [2], the Ratio worked out at 10. Further, the Efficacy in assay [5] was 40%.
In the case of `COC(=O)[C@H](Cc1ccccc1)NC(=O)[C@H](CC(C)C)NC(=O)[C@H](CCSC)NC=O`, the Ratio in assay [3] and in assay [7] was 1.05 throughout. Besides, in assay [5], the Efficacy came out at 60%.
With `COC(=O)[C@H](CCCCN[C@@H](Cc1ccccc1)C(=O)N[C@@H](CC(C)C)C(=O)N[C@H](C=O)CCSC)NC(=O)[C@H](CCCCN[C@@H](Cc1ccccc1)C(=O)N[C@@H](CC(C)C)C(=O)N[C@H](C=O)CCSC)NC(=O)[C@H](Cc1ccccc1)NC(=O)[C@H](CC(C)C)NC(=O)[C@H](CCSC)NC=O`, the outcome in assay [1], in assay [4] and in assay [6] was Active. In addition, the Ratio in assay [2] amounted to 10; in assay [3], 0.9; in assay [7], 0.95. The Efficacy in assay [5] is 40%.

(Values after ChEMBL document CHEMBL1154274, “Oligomeric formylpeptide activity on human neutrophils” (2009).)
